This note sets out measurements from ChEMBL document CHEMBL3046821, “Phospholipase A2 inhibitors synthesized by two entomopathogenic bacteria, Xenorhabdus nematophila and Photorhabdus temperata subsp. temperata” (Appl Environ Microbiol, 2012).

Test [1] deals with Spodoptera exigua. Nature of the test: Inhibition of immune responses in Spodoptera exigua fifth-instar larvae assessed as inhibition of hemocytic nodulation in response to Escherichia coli challenge by stereomicroscopy. It counts as functional, organism-based. Particulars: read-out: I50. The gist of the method:
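Fifth-instar S. exigua injected with E. coli (3.2 × 10^4 cells) mixed with compound in 10 μl; after 8 h at 25°C melanized nodules counted under stereomicroscope at ×50. Three replicates; I50 derived.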

The test system of test [2] is Plutella xylostella. Kind of test: Insecticidal activity against Plutella xylostella (diamondback moth) fourth-instar larvae fed on cabbage leaves soaked in compound solutions measured 48 hr post compound treatment by leaf-dipping method. It counts as functional. The method, boiled down:
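Leaf-dip feeding assay: Chinese cabbage pieces (1 cm2) soaked 5 min in test solutions at predetermined concentrations, briefly dried in the dark, then fed to P. xylostella larvae (field-origin colony reared on cabbage at 25 ± 1°C, 16:8 h light:dark). Three replicates of 10 larvae per dose. Mortality scored at 48 h; dead = no coordinated movement when prodded. Dose-mortality curves give LC50.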

Test [3] concerns Plutella xylostella. Kind of test: Potentiation of 1000 ppm Bacillus thuringiensis-induced pathogenicity against Plutella xylostella (diamondback moth) fourth-instar larvae at 10000 ppm measured 48 hr post compound treatment. It counts as functional, organism-based. The method, boiled down: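 P. xylostella larvae fed Chinese cabbage pieces (1 cm2) dipped 5 min in test solutions together with commercial B. thuringiensis subsp. kurstaki, briefly dried in dark. Mortality at 48 h, with dead meaning no coordinated movement on probing; 10 larvae per replicate, three replicates; arcsine-square-root transformed, LSD test.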

Test [4] relates to Spodoptera exigua. Kind of test: (§1) Inhibition of PLA2 in hemocytes of Spodoptera exigua fifth-instar larvae using pyrene-labeled phospholipid substrate by spectrofluorometry. It counts as cell-based. The gist of the method: (§2)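 PLA2 from fifth-instar S. exigua hemocytes: hemolymph spun 500 × g 10 min, hemocytes sonicated in PBS, 12,500 × g 10 min 4°C supernatant. Enzyme (10 μg) preincubated with 10 μl sample, 25°C, 10 min; pyrene-labeled phosphatidylcholine substrate added with BSA and CaCl2 in PBS pH 7.4; residual activity by fluorescence, ex 348/em 390 nm. Triplicate independent samplings; I50 derived.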

Test [5] can be described thus: as §1. It counts as cell-based. Particulars: read-out: I50. The method, boiled down:
as §2

In test [6] the test system is Phenoloxidase (Spodoptera exigua). Kind of test: Inhibition of phenoloxidase activity in hemolymph of Spodoptera exigua fifth-instar larvae using DOPA substrate.

The structures appear in SMILES notation. ≈ marks a conversion by molar mass, not a printed value. Calls of active or inactive are those of the source. The rule behind the calls is not given here. Residues, ends and D or L forms follow the SMILES beside them.

For `O=C1N[C@@H](Cc2ccc(O)cc2)C(=O)N2CCC[C@@H]12`, the IC50 was found to be 37.7 µM with Spodoptera exigua [1] and 47.8 µM in test [5]. Moreover, the LC50 in the test on Plutella xylostella [2] turned out to be 5950 µg/mL (≈ 22.9 mM). The result in the test on Plutella xylostella [3] was Active. Further, the inhibition result with Spodoptera exigua [4] was “Dose-dependent effect”.

On to `CC(=O)N[C@@H](Cc1ccccc1)C(=O)NCC(=O)N[C@H](C(=O)O)C(C)C` (Ac-Phe-Gly-Val-OH), for which the IC50 came to 423 µM in the test with Spodoptera exigua [1] and 428 µM in test [5]. In the test with Plutella xylostella [2], this compound displayed an LC50 of 8350 µg/mL (≈ 23 mM). Moreover, the result with Plutella xylostella [3] was Active. Besides, the inhibition result (in test [6]; in the test with Spodoptera exigua [4]) was “Dose-dependent effect” in each case.

As to `O=C(O)[C@H](Cc1ccc(O)cc1)NC(=O)[C@@H]1CCCN1` (H-Pro-Tyr-OH), the figures for the IC50 (in the test on Spodoptera exigua [1]; in test [5]) were 473 µM and 522 µM, respectively. The median lethal concentration (LC50) with Plutella xylostella [2] amounted to 7690 µg/mL (≈ 27.6 mM). Also, the outcome in the test with Plutella xylostella [3] was Active. Besides, the inhibition entry (in test [6]; in the test on Spodoptera exigua [4]) was “Dose-dependent effect” in each case.

For the compound `CC(=O)/C=C/c1ccccc1` [BUTENONE], the result in the test with Plutella xylostella [3] was Active. The inhibition entry in the test with Spodoptera exigua [4] was “Dose-dependent effect”.

On to `O=C(O)CCc1ccc(O)cc1` [HYDROXYPHENYL PROPIONIC ACID], for which the IC50 with Spodoptera exigua [1] was 58.7 µM; in test [5], 49.5 µM. Besides, the LC50 with Plutella xylostella [2] stood at 6640 µg/mL (≈ 40 mM). In the test with Plutella xylostella [3], the outcome was Active. Also, the inhibition result (in test [6]; in the test with Spodoptera exigua [4]) was “Dose-dependent effect” throughout.

Turning to `c1ccc2[nH]ccc2c1` [INDOLE], the IC50 with Spodoptera exigua [1] stood at 52.9 µM; in test [5], 64.9 µM. Moreover, the LC50 in the test on Plutella xylostella [2] was 6270 µg/mL (≈ 53.6 mM). The result with Plutella xylostella [3] was Active. Besides, the inhibition entry with Spodoptera exigua [4] was “Dose-dependent effect”.

As for `O=C1Cc2ccccc2N1` [OXINDOLE], the IC50 in the test on Spodoptera exigua [1] was 32.3 µM; in test [5] it was 46.2 µM. Further, in the test on Plutella xylostella [2], the LC50 is 4830 µg/mL (≈ 36.3 mM). Further, the result in the test with Plutella xylostella [3] was Active. Further, the inhibition result (in test [6]; in the test with Spodoptera exigua [4]) was “Dose-dependent effect” in each case.
